# Screening results deposited in PubChem by several laboratories.
# Most compounds without a hit are left out; they make up all but 1.9% or so of the library.
# ROMK mod – ROMK potassium channel modulators, primary screen, cell-based, thallium flux, MLSMR library. B-score at 10 µM. Tet-inducible ROMK, thallium flux fluorescence; actives lie on both sides. 130,000 compounds, 2% hits;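 active = signal ratio slope over the read window, or its plate-corrected B-score, at least 3 SD from the plate mean, either direction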;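 note: B-score of the F/F0 ratio slope over 7 to 12 s after thallium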
# Target sequence (P48048 whole entry, looked up): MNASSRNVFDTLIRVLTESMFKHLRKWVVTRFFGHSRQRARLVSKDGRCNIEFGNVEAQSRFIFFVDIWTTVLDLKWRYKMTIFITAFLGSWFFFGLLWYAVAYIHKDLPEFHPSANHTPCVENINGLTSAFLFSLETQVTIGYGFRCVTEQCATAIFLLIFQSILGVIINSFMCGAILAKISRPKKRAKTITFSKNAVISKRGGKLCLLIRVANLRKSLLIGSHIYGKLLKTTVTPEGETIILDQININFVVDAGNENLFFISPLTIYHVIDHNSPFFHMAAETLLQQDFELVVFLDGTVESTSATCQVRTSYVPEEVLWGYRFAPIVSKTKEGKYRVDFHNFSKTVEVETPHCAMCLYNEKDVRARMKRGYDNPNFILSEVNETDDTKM
# bCat nuc transl – modulators of beta-catenin nuclear translocation, primary screen, imaging, HeLa cells, immunofluorescence, high-content | nuclear translocation activity, % at 5 µM | 190,000 compounds, 0.3% hits;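 active = nuclear translocation activity above 50% at 5 µM, with a well cell count of 50 or more; inconclusive = wells under 50 cells across six images, flagged as toxic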;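 note: per-cell ratio of nuclear to cytoplasmic median beta-catenin stain intensity; plate controls were DMSO negative control for no effect and GSK-3 inhibitor IX positive control for full effect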
#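 assay system = human HeLa cells, endogenous beta-catenin | times = compound treatment 24 h, 37°C, 5% CO2 | detection = Anti-beta-catenin immunofluorescence on PFA-fixed, Triton-permeabilized cells, DAPI nuclei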
# MT stabilizer – microtubule stabilizers in HeLa cells, primary screen, imaging, high-content imaging; HeLa tubulin immunostaining HCS, 24 h; share of cells brighter than vehicle mean+2SD; % tubulin-high responders, % at 10 µM; 200,000 compounds, 0.83% hits;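 active = plate Z-score above 3 for both tubulin-high and condensed-nucleus cell shares, with cell loss under 80%, at 10 µM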;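 note: anti alpha tubulin signal scored within the nucleus-defined area of each cell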
# ROMK hit retest – ROMK channel modulator hit retest, confirmation, cell-based, thallium flux, duplicate, resupplied hits. shares compounds with ROMK mod. fluorescence ratio; active compounds read low. normalized thallium flux (F/F0 slope) at 10 µM. 3,000 compounds, 54% hits. AID 1917, 2009;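 active = Flux at 10 µM at least 3 SD below or above vehicle control mean in one or both replicates; inconclusive = no clear call, values can overlap the other calls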
# Starred values were filed as active, the others as inactive; u = inconclusive; x = not tested or not shown.
SMILES,ROMK mod,bCat nuc transl,MT stabilizer,ROMK hit retest
CCCC(=O)N1CCN(Cc2ccc3c(c2)OCO3)CC1,0.446,-4.2,3.8,x
COCC1CCCCN1Cc1cn(-c2ccccc2)nc1-c1ccc2c(c1)OCO2 (configuration not stated),-3.42*,-0.2,3.4,0.065*
COC(=O)CCN(C(=O)c1ccc(N2CCCCC2)c([N+](=O)[O-])c1)c1ccccn1,-2.05*,1.4,2.7,0.0673*
O=C(CS(=O)(=O)c1ccc2ccccc2c1)N1CCCCCC1,x,-1.3,3.3,x
COc1ccc2cc(Br)ccc2c1CC(=O)NC1CC(C)(C)NC(C)(C)C1,-2.86*,x,2.0,0.0669*
CCOC(=O)c1ccc(NC(=S)N(CCCN2CCN(CC)CC2)Cc2cccs2)cc1,0.756,1.4,5.1,x
Clc1ccc(-c2nn3c(-c4ccccn4)nnc3s2)c(Cl)c1,x,-2.7,x,x
O=C(OCC#CCSc1nnc(-c2ccccc2)o1)c1cccs1,-2.57,-0.5,1.8,0.0583*
CCCCCC(=O)N/N=C(\C)c1ccc(N2CCCCC2)cc1,0.0161,-3.4,2.3,x
NC(=S)N/N=C/c1ccccc1OCCSc1ccc(Cl)cc1,-0.081,1.6,3.2,x
COc1ccccc1C(=O)Nc1ccc2c(c1)nc(CCNC(C)=O)n2C,0.366,-1.4,2.7,x
COc1ccc(C(c2nnnn2CCc2ccccc2)N2CCN(C3CCCC3)CC2)cc1 (configuration not stated),x,0.8,2.1,x
O=C(O)CCS(=O)(=O)c1nc(-c2cccs2)cc(C(F)(F)F)n1,-0.59,-2.5,1.8,x
Cc1c(NC(=O)/C(C#N)=C/c2ccc(-c3ccc(Cl)cc3)o2)c(=O)n(-c2ccccc2)n1C,-2.61*,2.4,2.4,0.0801
CCC1=NN2C(=N)/C(=C\c3ccc(SCc4ccco4)o3)C(=O)N=C2S1,x,x,3.7,x
O=C(/C=C/c1ccc(F)cc1)N1CCN(S(=O)(=O)/C=C/c2ccccc2)CC1,3.03*,-1.7,4.9,0.0776
COc1cc(C)ccc1S(=O)(=O)N1CCN(C23CC4CC(CC(C4)C2)C3)CC1,-2.94*,-1.0,2.1,0.0616*
O=C(/C=C/c1cccc([N+](=O)[O-])c1)Nc1ccc(NC(=O)c2cccs2)cc1,x,1.5,4.4,x
Cc1ccc(S(=O)(=O)N(C(=O)c2ccncc2)c2ccc(OC(=O)c3ccncc3)c3ccccc23)c(C)c1,-0.794,-3.0,1.4,x
Cc1cccc(C2c3[nH]c4ccccc4c3CCN2C(=O)c2nn(C)c(=O)c3ccccc23)n1 (configuration not stated),-3.98*,-0.6,1.9,0.066*
COc1ccc(OC)c(C2C3CN(C(C)C)CC=C3C(C#N)=C(N)C2(C#N)C#N)c1 (configuration not stated),-0.961,5.7,3.1,x
Cc1cc(C)n(-c2ccc(C(=O)OCC(=O)NCc3ccc(Cl)cc3)cc2)n1,x,1.8,2.3,x
C#CCOCCOCCOCCNc1nc(N2CCN(C(=O)[C@H]([C@@H](C)CC)n3cc([C@@H](N)CC(C)C)nn3)CC2)nc(N2CCN(C(=O)[C@H](CCCCN)n3cc([C@@H](N)CO)nn3)CC2)n1,x,-0.7,3.2,x
Cc1ccc(CNC(=O)c2cccc(OCc3c(C)noc3C)c2)cc1,x,-3.1,5.9,x
CCC(NC(=O)Nc1nccs1)(C(F)(F)F)C(F)(F)F,-0.0106,-6.0,4.2,x
SMILES,ROMK mod,bCat nuc transl,MT stabilizer,ROMK hit retest
CCN(CC)S(=O)(=O)c1ccc(N2CCOCC2)c(NC(=O)c2cccc3ccccc23)c1,x,-1.8,3.7,x
Cc1ccnc(N=Cc2c(O)ccc3oc4c(c23)CCCC4)c1,-0.835,-0.7,3.4,x
O=S(=O)(c1ccc(Oc2ccc(Cl)cc2)c(S(=O)(=O)N2CCCCC2)c1)N1CCCCC1,x,1.6,3.9,0.064*
CCNC(=S)Nc1ccc(Cl)c([N+](=O)[O-])c1,-0.409,0.3,1.9,x
CCCCCc1cc(=O)oc2c(C(CCN3CCCC3)c3ccc(N(C)C)cc3)c(OC)cc(OC)c12 (configuration not stated),x,5.3,x,u
O=S(=O)(c1ccc(Cl)cc1)N1CCN(S(=O)(=O)N2CCCCCC2)CC1,-0.734,-2.6,2.1,x
Cc1ccc(NC(=S)NCC2CCN(C(C)c3ccccc3)C2)cc1C (configuration not stated),-4.22*,0.1,3.7,0.0587*
Cc1cc(C)c(S(=O)(=O)N2CCN(C(=O)N(C)C)CC2)c(C)c1,-0.457,0.0,2.3,x
N#C/C(=C(/O)c1cc2ccccc2o1)c1nc2ccccc2s1,x,-1.9,x,0.0582*
COc1cc(OC)cc(C(=O)N[C@H](C(=O)Nc2nc(-c3ccc(F)c(F)c3)cs2)C(C)C)c1,-0.233,0.2,3.0,x
CCc1nnc(NC(=O)CSc2nnc(-c3ccccc3OC)n2-c2ccc(C)cc2)s1,0.418,2.2,1.8,x
CN(C)CCNC(=O)CNC(=S)N(CCCN1CCOCC1)Cc1cccs1,-8.47*,-1.7,2.9,0.0792
CCS(=O)(=O)c1ccc2c(c1)N(S(C)(=O)=O)CC(C(=O)NN)O2 (configuration not stated),-0.46,-2.4,2.2,x
COc1ccc(NS(=O)(=O)c2ccc(OC)c(OC)c2)cc1OC,x,-2.5,2.6,x
O=C(Nc1ccc(S(=O)(=O)Nc2nccs2)cc1)c1cc(-c2ccccn2)nc2ccccc12,0.889,0.2,5.6,x
Cc1cccc(C2c3[nH]c4ccccc4c3CCN2C(=O)c2ocnc2C)n1 (configuration not stated),x,-0.6,2.9,x
CCOC(=O)c1c(C)[nH]c(N=Nc2ccc(OC)cc2)c1C,x,-0.5,x,x
Cc1cc(C)c(-c2csc(NC(=O)c3cc([N+](=O)[O-])ccc3N3CCOCC3)n2)c(C)c1,x,x,2.4,x
COc1cccc(-c2cc(C(=O)Nc3cc(C)on3)no2)c1,x,-1.6,2.0,x
C/C(CC(=O)NCc1ccco1)=N\NC(=O)COc1ccc(Cl)cc1Cl,3.57*,59.3*,5.1,0.0921
COc1ccccc1NC(=O)COn1nnc2ccc(S(=O)(=O)N3CCOCC3)cc21,1.13,-1.3,1.6,x
O=C(O)/C=C/C(=O)N(Cc1ccc2c(c1)OCO2)C1CC(=O)N(CCc2ccccc2)C1=O (configuration not stated),-0.0248,0.0,4.9,x
O=[N+]([O-])c1ccc(-c2ccc(/C=N/Nc3nc(N4CCCCC4)nc(N4CCCCC4)n3)o2)cc1,-1.17,-2.1,4.9,x
COc1ccccc1C1OC2=C(Nc3ccc([N+](=O)[O-])cc3N2)C1=O (configuration not stated),x,-4.2,x,x
CCOC(=O)c1sc2nc(COC(=O)c3c(F)cccc3F)[nH]c(=O)c2c1C,-2.36*,1.5,1.4,0.0896
Fc1ccccc1COc1ccc(Br)cc1CNCc1ccncc1,-2.19,x,2.1,x
Cc1c(CN2CCC(CO)(Cc3ccccc3)CC2)c2ccccc2n1C,-2.38*,-0.2,1.8,0.0599*
CCCC(c1nnnn1C(C)(C)C)N1CCN(Cc2ccccc2OC)CC1 (configuration not stated),0.0773,1.4,1.7,x
COc1ccc(NCC(=O)Nc2ccc(Br)cc2F)c(OC)c1,x,0.1,x,x
